Laboratory results reported in ChEMBL document CHEMBL1141776, “Gymnoascolides A-C: aromatic butenolides from an Australian isolate of the soil ascomycete Gymnoascus reessii” (2005).
Active and inactive are the calls of the source. No cut-off for these calls is given here.

Key:
Parastagonospora nodorum = test: Antifungal activity against Septoria nodorum after 48 hrs by agar-based microtiter plate assay; type: functional
Summary of the method: (§1)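 Agar-based microtiter plate assay: spores (20 000 sp/well) applied to potato dextrose agar in wells containing serial 2-fold dilutions of test compound. Plates incubated at 24 °C; fungal growth assessed qualitatively at 48 h.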

Candida albicans [1] = test: Antifungal activity against Candida albicans after 48 hrs by agar-based microtiter plate assay; type: functional; summary of the method: as §1
Bacillus subtilis = test: Antibacterial activity against Bacillus subtilis; type: functional, organism-based
NS1 = test: Cytotoxicity against mouse NS1 cells; type: functional, cell-based
[2] = tested on: Haemonchus contortus (nematode); test: Nematicidal activity against Haemonchus contortus
Candida albicans [3] = test: Antifungal activity against Candida albicans up to […] after 48 hrs by agar-based microtiter plate assay; type: functional, organism-based; summary of the method: as §1

SMILES | LD99 (Parastagonospora nodorum) [mg/mL] | LD99 (Candida albicans [1]) [mg/mL] | Activity (Bacillus subtilis) | Activity (NS1) | Activity [2] | Activity (Candida albicans [3])
CCCC[C@H]1C(=O)O[C@H](C)[C@H](NC(=O)c2cccc(NC=O)c2O)C(=O)O[C@@H](C)[C@@H]1OC(=O)CC(C)C [ANTIMYCIN A3] | 0.0002 | 0.05 |  |  |  | 
CO[C@H]1OC(=O)C(c2ccccc2)=C1C(O)c1ccccc1 (stereo partly specified) |  |  | inactive | inactive | inactive | 
C[C@@H]1[C@H](O)[C@@H](C)/C=C/C=C/C=C/C=C/C=C/C=C/C=C/[C@H](O[C@@H]2O[C@H](C)[C@@H](O)[C@H](N)[C@@H]2O)C[C@@H]2O[C@](O)(C[C@@H](O)C[C@@H](O)[C@H](O)CC[C@@H](O)C[C@@H](O)CC(=O)O[C@H]1C)C[C@H](O)[C@H]2C(=O)O [AMPHOTERICIN B] | 0.0031 | 0.0031 |  |  |  | 
O=C1OCC(Cc2ccccc2)=C1c1ccccc1 [GYMNOASCOLIDE A] | 0.013 |  | inactive | inactive | inactive | inactive
C[C@@H]1C[C@@H]([C@H](O)CC2CC(=O)NC(=O)C2)C(=O)[C@@H](C)C1 [CYCLOHEXIMIDE] | 0.0063 |  |  |  |  | inactive
CN(CC[C@H](N)CC(=O)N[C@@H]1C=C[C@@H](n2ccc(N)nc2=O)O[C@H]1C(=O)O)C(=N)N.Cl [BLASTICIDIN S HCL] | 0.0016 | 0.00039 |  |  |  | 
CO[C@@H]1OC(=O)C(c2ccccc2)=C1C(O)c1ccccc1 (stereo partly specified) |  |  | inactive | inactive | inactive | 
C[C@@H]1C[C@H]2O[C@@H]2/C=C\C=C\C(=O)Cc2c(Cl)c(O)cc(O)c2C(=O)O1 [RADICICOL] | 0.012 | 0.012 |  |  |  | 
